aDG glyco act: alpha-DG glycosylation activation | AID 624168 | Pro5-aDG cells, alpha-DG glycosylation AlphaScreen (IIH6); 0% Pro5, 100% B10-LARGE cell signal | activation, % at 10 µM | 0.22% of 360,000 active;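 active means activation of at least 8% versus controls, or a plate z-score of at least 8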;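 further: Pro5 are CHO cells carrying HIG-tagged alpha-DG that lacks glycosylation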
UCH37 DUB inh: blocks the human deubiquitinase UCH37. purified proteasome/UCH37, Ub-AMC cleavage fluorescence. Q9Y5K5. 0.33% of 330,000 active. inhibition, % (concentration not given with the values);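 active means mean inhibition over replicate wells above about 20%, limit read from the data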;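 further: 0% = compound-free wells with enzyme and 100% = wells lacking proteasome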
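Material: Human UCH37 enzyme supplied as purified proteasome complex | Schedule: 30 min compound-proteasome preincubation then 25 min substrate reaction, room temperature | Detection: AMC fluorescence from Ub-AMC cleavage, excitation 355 nm, emission 460 nm | Benchmarks: Wells without proteasome as full block, compound-free enzyme plus substrate as uninhibited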
Cardio protect: protects H9c2 cardiomyocytes from peroxide injury; H2O2 injury protection, ATPLite, 2 h; 0.63% of 360,000 active; protection from H2O2 cell death, % at 20 µM;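 active means compounds giving at least 50% protection of heart cells from peroxide-induced death in the single-dose screen, raw or plate-pattern-corrected value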;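 further: 0% = DMSO wells with peroxide and 100% = DMSO wells without peroxide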
HKDC1 inh: inhibitors of human hexokinase HKDC1; 0.16% of 340,000 active; inhibition, % at 20 µM; recombinant HKDC1, G6PDH/diaphorase resazurin coupled fluorescence;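 active means inhibition above about 35% when tested at 20 µM, limit read from the data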;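 further: plate controls were DMSO wells with enzyme for no effect and DMSO wells lacking enzyme for full effect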
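Incubation: 90 min at room temperature in dark / Material: recombinant HKDC1 (HK5) hexokinase enzyme, produced in-house / Quantity: enzyme 5 µg/mL final / Compound: one dose of 20 µM, 1% DMSO / Reagent: glucose and ATP substrates / Buffer or medium: Tris pH 8.0 buffer with MgCl2, Tween-20, BSA, BME / Technique: resorufin fluorescence at 613 nm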
PfG6PD inh: PfG6PD (Plasmodium falciparum) enzyme inhibition; PfGluPho enzyme, NADPH resazurin-diaphorase fluorescence; 0.78% of 350,000 active; AID 504690; inhibition, % at 20 µM;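 active means inhibition reaching at least a set limit at 20 µM in the primary screen, cut at about 59% in these data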;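 further: 0% = DMSO wells with substrate and 100% = DMSO wells lacking glucose-6-phosphate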
Beta2AR agonist: agonists of human beta-2 adrenergic receptor inducing internalization; Am2.2-beta2AR cells, FAP receptor internalization, flow cytometry; response, % (concentration not given with the values); 0.43% of 340,000 active; AID 504454;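 active means response above a set limit, near 3 SD of response in nonfluorescent compounds, cut at about 42% in these data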
Target sequence (P07550 whole entry, looked up): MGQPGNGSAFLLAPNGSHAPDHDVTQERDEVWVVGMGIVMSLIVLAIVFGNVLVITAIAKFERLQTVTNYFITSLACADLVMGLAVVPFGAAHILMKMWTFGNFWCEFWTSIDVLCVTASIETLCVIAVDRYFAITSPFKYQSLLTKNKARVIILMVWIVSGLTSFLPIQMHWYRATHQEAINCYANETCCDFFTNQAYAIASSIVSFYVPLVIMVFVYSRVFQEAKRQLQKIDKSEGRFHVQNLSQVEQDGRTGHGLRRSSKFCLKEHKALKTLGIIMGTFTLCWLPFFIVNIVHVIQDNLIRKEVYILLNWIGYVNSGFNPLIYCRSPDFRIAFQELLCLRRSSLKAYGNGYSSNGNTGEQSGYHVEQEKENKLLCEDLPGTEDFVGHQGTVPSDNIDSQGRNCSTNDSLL
PfG6PD confirm: confirmation of Plasmodium falciparum G6PD inhibitors | shares compounds with PfG6PD inh | recombinant PfGluPho, NADPH-diaphorase-resazurin fluorescence | inhibition, % at 20 µM | 34% of 2,400 active | AID 504753;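 active means inhibition of at least 50% at 20 µM in any single replicate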;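 further: 0% = DMSO with substrate and 100% = DMSO lacking glucose-6-phosphate substrate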
Diaphorase 10uM: counter-screen for P. falciparum G6PD inhibitors: diaphorase inhibitors, oxidizers; diaphorase-coupled resazurin reduction, fluorescence, NADPH 10 uM; inhibition, % at 20 µM; shares compounds with PfG6PD inh; 39% of 820 active;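 active means average inhibition reaching 50% or more with the compound at 20 µM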;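 further: resorufin red fluorescence formed as diaphorase reduces resazurin using NADPH; 0% = DMSO with enzyme and 100% = DMSO without enzyme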
Diaphorase 30uM: inhibits diaphorase or oxidizes, flagging false PfG6PD hits; shares compounds with PfG6PD inh; Diaphorase/resazurin coupled assay, resorufin fluorescence, 30 uM NADPH; inhibition, % at 20 µM; 29% of 820 active; AID 504863;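 active means inhibition averaging 50% or more, tested at 20 µM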;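 further: 0% = DMSO with enzyme and 100% = DMSO wells lacking diaphorase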
Active calls of the source: *; . = not tested or not shown. This is a sample that favours compounds with a hit; in the whole collection about 2.1% have one here.

SMILES	aDG glyco act	UCH37 DUB inh	Cardio protect	HKDC1 inh	PfG6PD inh	Beta2AR agonist	PfG6PD confirm	others
COc1cc(CNc2ccc(N3CCCC3)cc2)cc(Cl)c1OC	0	1	-21	16	75*	13	76*	Diaphorase 10uM=8;Diaphorase 30uM=14
CC(C)c1ccc(N=C2N=C(N)c3ccccc32)cc1	0	9	-29	0	59*	7	30
Cc1ccc(S(=O)(=O)Nc2nc(C)c(C(=O)N/N=C/c3ccccc3)s2)cc1	0	.	-7	-6	76*	3	67*	Diaphorase 10uM=62*;Diaphorase 30uM=48
CCCC[n+]1ccn(C2=C([O-])c3ccccc3C(=O)/C2=N\S(=O)(=O)c2ccc(Cl)cc2)c1	0	.	-11	-15	-22	-10	.
NS(=O)(=O)c1cccnc1Nc1cccc(Cl)c1Cl	0	0	-9	10	62*	2	13
NC(=S)NN=Cc1nccc2ccccc12	2	12	22	-22	80*	-2	38
COc1cccc(-c2c(C(=O)N/N=C/c3ccc(C)o3)nnn2-c2nonc2N)c1	0	.	9	0	66*	-1	56*	Diaphorase 10uM=27;Diaphorase 30uM=19
CN(C(=S)Nc1cccnc1)c1ccc(O)cc1	0	2	4	5	67*	2	2
CCN(CC)C(=S)SSC(=S)N(CC)CC	0	2	10	-19	66*	37	49*	Diaphorase 10uM=-22;Diaphorase 30uM=-11
CCOP(=O)(c1ccc(N(C)C)cc1)C(O)c1cc(OC)c(OC)c(OC)c1 (stereo not drawn)	0	0	-4	0	-2	2	.
Cc1cc(NN)nc(NS(=O)(=O)c2ccc(Cl)cc2)n1	0	.	-1	7	11	-5	.
Cc1cc2ncn(/N=C/c3ccc(-c4ccccc4)o3)c2cc1C	0	.	17	7	73*	-5	-23
COc1ccc(C(=O)NC(=S)N2CCCC2)cc1	0	2	1	-5	10	-2	.
O=S(=O)(c1cnccc1N1CCN(N=Cc2ccc(Br)cc2)CC1)N1CCCCC1	.	2	.	.	.	.	.
O=C1C=CC(=O)N1c1ccc(-c2nc3ccccc3o2)cc1	0	.	-11	.	108*	.	77*	Diaphorase 10uM=-25;Diaphorase 30uM=-3
COc1ccc(C=NNC(=O)c2ccccc2NC(=O)c2ccco2)c(OC)c1	.	-3	.	.	.	.	.
Cc1[nH]c(=O)[nH]c(=O)c1C=NNC(=O)[C@H](C)N	.	0	.	.	.	.	.
CON=CCC(=O)Nc1ccc(Cl)c(Cl)c1	.	-4	.	.	.	.	.
Cc1ccc(S(=O)(=O)N2CCN=C2SCc2ccccc2)cc1	0	2	-1	4	69*	2	24
CC1=C(n2nnc([N+](=O)[O-])n2)C(c2cccnc2)C(C#N)=C(N)O1 (stereo not drawn)	0	5	-6	21	84*	6	79*	Diaphorase 10uM=48;Diaphorase 30uM=49
O=[N+]([O-])c1ccc(N2CCN(c3ccc(O)cc3)CC2)cn1	0	11	-2	5	62*	1	38
CCOc1ccc(C(=O)NN=C(c2ccccc2)c2ccccn2)cc1	.	2	.	.	.	.	.
O=C(Nc1ccc(OCC(F)(F)C(F)F)c(C(F)(F)F)c1)c1ccc(Cl)cc1	1	.	-29	3	86*	4	-2
CCC1(C)CC(C(N)=S)CCO1 (stereo not drawn)	0	5	6	-36	81*	-1	64*	Diaphorase 10uM=-13;Diaphorase 30uM=-15
O=C(Nc1ccc2oc(=O)ccc2c1)c1cc2ccccc2o1	0	-2	3	-3	38	-11	.
SMILES	aDG glyco act	UCH37 DUB inh	Cardio protect	HKDC1 inh	PfG6PD inh	Beta2AR agonist	PfG6PD confirm	others
Cc1cc(OCCn2nc(C(=O)O)c3ccccc3c2=O)ccc1C(C)C	0	4	6	6	79*	15	32
O=C(O)c1cccc(-n2nnnc2SCc2ccccn2)c1	0	-1	0	1	-23	5	.
FC(F)(F)c1cc(CO[C@@H]2CCCN[C@@H]2c2ccccc2)cc(C(F)(F)F)c1	0	4	-25	-1	67*	29	22
Cc1ccccc1Nc1nnc(SCC(=O)c2c(N)n(C)c(=O)n(C)c2=O)s1	0	4	2	2	1	10	.
CN(C(=O)c1cccc(NC(=O)Cc2cccc(NC(=O)C3CCN(C(=O)C4CCCCC4)CC3)c2)c1)C1CC1	0	1	-5	-2	-23	-4	.
COc1ccc(OCC(=O)NN=C(C)c2cccs2)cc1	.	0	.	.	.	.	.
O=C(NN=Cc1ccc(OC(=O)c2cccc(F)c2)cc1)c1cccnc1	.	5	.	.	.	.	.
Cc1ccc(Cc2c(-c3ccc(C)cc3)nc3ccc(Cl)cn23)cc1	0	.	-17	.	77*	.	-10
NC(Cc1ccc([N+](=O)[O-])cc1)=NOC(=O)COc1ccc2ccccc2c1	.	1	.	.	.	.	.
C=C(C)CNC(=S)NN=Cc1ccco1	.	6	.	.	.	.	.
CN(N=Cc1ccc2c(c1)OCO2)c1nc(N2CCOCC2)nc(N2CCOCC2)n1	.	10	.	.	.	.	.
Cc1ccc(S(=O)(=O)Nc2ccccc2-c2ccccc2)cc1	0	3	-9	3	76*	-2	32
Cc1ccc(NC(=O)NC(=O)CN2CCN(c3ccc(O)cc3)CC2)c(C)c1	0	0	-2	11	72*	9	40
CC1=C(C)CS(=O)N(S(=O)(=O)c2ccc(Cl)cc2)C1 (stereo not drawn)	0	.	-3	9	60*	-8	49*	Diaphorase 10uM=2;Diaphorase 30uM=3
CC(C)C(c1nnnn1Cc1ccc(F)cc1)N1CCN(c2ccc(O)cc2)CC1 (stereo not drawn)	0	1	-2	-6	64*	0	19

Screens: PubChem BioAssay, several laboratories
